According to ChEMBL document CHEMBL1123476, “Synthesis of congeners and prodrugs of the benzene maleimide photoadduct mitindomide as potential antitumor agents. 2” (J Med Chem, 1986):
Values joined by “and” are separate entries in the source; they are usually repeats but may differ in a detail not shown here. Equal values may be shown once.

Legend:
P388 [1] = assay: (§1) Antitumor activity in P-388 lymphocytic leukemia system at 200 mg/kg dose levels per injection.; assay type: functional, Mus musculus
How it was run: (§2)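 P-388 leukemia in animals, Q01D×09 schedule: dose given daily for 9 days, in mg/kg per injection. Read-outs are survivors on day 4 (live/total animals), body-weight difference test minus control (g), and % T/C (median lifetime of treated ÷ median lifetime of controls × 100). Some compounds were tested in independent runs at different times.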

P388 [2] = assay: (§3) Antitumor activity in P-388 lymphocytic leukemia system at 50 mg/kg dose levels per injection.; assay type: functional, Mus musculus; how it was run: as §2
P388 [3] = assay: Antitumor activity in P-388 lymphocytic leukemia system at 25 mg/kg dose levels per injection; assay type: functional, Mus musculus; settings: 25 mg/kg
How it was run: (§4)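 P-388 leukemia in vivo, dosed Q01D×09 (one injection daily for 9 days, mg/kg per injection). Activity is %T/C, the median lifetime of treated animals divided by that of controls, ×100. Live animals on day 4 were counted against the total (survivors day 4). Repeat tests were done independently at different times.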

P388 [4] = assay: as §3; assay type: functional, Mus musculus; how it was run: as §4; remark: listed apart in the source
[5] = Solubility was determined; assay type: physicochemical
P388 [6] = assay: Antitumor activity in P-388 lymphocytic leukemia system at 25 mg/kg dose levels per injection.; assay type: functional, Mus musculus; how it was run: as §2
P388 [7] = assay: Antitumor activity in P-388 lymphocytic leukemia system and the difference in body weight was calculated at 50 mg/kg dose levels per injection.; assay type: functional, Mus musculus
P388 [8] = assay: as §1; assay type: functional, Mus musculus; settings: 200 mg/kg; how it was run: as §4
P388 [9] = assay: (§5) Antitumor activity in P-388 lymphocytic leukemia system at 100 mg/kg dose levels per injection.; assay type: functional, Mus musculus; how it was run: as §4
P388 [10] = assay: Antitumor activity in P-388 lymphocytic leukemia system and the difference in body weight calculated at 100 mg/kg dose levels per injection.; assay type: functional, Mus musculus; settings: 100 mg/kg
P388 [11] = assay: as §5; assay type: functional, Mus musculus; how it was run: as §2; remark: listed apart in the source
P388 [12] = assay: Antitumor activity in P-388 lymphocytic leukemia system and the difference in body weight was calculated at 200 mg/kg dose levels per injection.; assay type: functional, Mus musculus
P388 [13] = assay: Antitumor activity in P-388 lymphocytic leukemia system and the difference in body weight was calculated at 25 mg/kg dose levels per injection.; assay type: functional, Mus musculus
P388 [14] = assay: Compound was tested for antitumor activity in P-388 lymphocytic leukemia system and the difference in body weight was calculated at 30 mg/kg dose levels per injection; assay type: functional, Mus musculus
P388 [15] = assay: Compound was tested for antitumor activity in P-388 lymphocytic leukemia system at 60 mg/kg dose levels per injection; 6/6; assay type: functional, Mus musculus; how it was run: as §2
P388 [16] = assay: Compound was tested for antitumor activity in P-388 lymphocytic leukemia system at 30 mg/kg dose levels per injection; assay type: functional, Mus musculus; how it was run: as §4
P388 [17] = assay: Compound was tested for antitumor activity in P-388 lymphocytic leukemia system at 25 mg/kg dose levels per injection; assay type: functional, Mus musculus; how it was run: as §4
P388 [18] = assay: Compound was tested for antitumor activity in P-388 lymphocytic leukemia system and the difference in body weight was calculated at 166.7 mg/kg dose levels per injection; assay type: functional, Mus musculus
P388 [19] = assay: Compound was tested for antitumor activity in P-388 lymphocytic leukemia system at 200 mg/kg dose levels per injection; 5/6; assay type: functional, Mus musculus; how it was run: as §2
P388 [20] = assay: Compound was tested for antitumor activity in P-388 lymphocytic leukemia system at 166.7 mg/kg dose levels per injection; 3/6; assay type: functional, Mus musculus; how it was run: as §2
P388 [21] = assay: Compound was tested for antitumor activity in P-388 lymphocytic leukemia system and the difference in body weight was calculated at 60 mg/kg dose levels per injection; assay type: functional, Mus musculus
P388 [22] = assay: Compound was tested for antitumor activity in P-388 lymphocytic leukemia system at 50 mg/kg dose levels per injection; 5/6; assay type: functional, Mus musculus; how it was run: as §2
P388 [23] = assay: Compound was tested for antitumor activity in P-388 lymphocytic leukemia system at 60 mg/kg dose levels per injection; assay type: functional, Mus musculus; how it was run: as §4
P388 [24] = assay: Compound was tested for antitumor activity in P-388 lymphocytic leukemia system at 30 mg/kg dose levels per injection; 6/6; assay type: functional, Mus musculus; how it was run: as §2
P388 [25] = assay: Compound was tested for antitumor activity in P-388 lymphocytic leukemia system and the difference in body weight was calculated at 400 mg/kg dose levels per injection; assay type: functional, Mus musculus
P388 [26] = assay: Compound was tested for antitumor activity in P-388 lymphocytic leukemia system. at 400 mg/kg dose levels per injection; Toxic; assay type: functional, organism-based; parameters: dose 400 mg/kg; settings: Mus musculus; how it was run: as §4
P388 [27] = assay: Compound was tested for antitumor activity in P-388 lymphocytic leukemia system at 400 mg/kg dose levels per injection; 3/6; assay type: functional, Mus musculus; how it was run: as §2
P388 [28] = assay: Compound was tested for antitumor activity in P-388 lymphocytic leukemia system at 400 mg/kg dose levels per injection; 5/6; assay type: functional, Mus musculus; how it was run: as §2
P388 [29] = assay: Compound was tested for antitumor activity in P-388 lymphocytic leukemia system. at 400 mg/kg dose levels per injection; assay type: functional, Mus musculus; how it was run: as §4
[30] = Solubility was determined; INS= less than 0.1; assay type: physicochemical
P388 [31] = assay: Compound was tested for antitumor activity in P-388 lymphocytic leukemia system at 200 mg/kg dose levels per injection; assay type: functional, Mus musculus; settings: 200 mg/kg; how it was run: as §4
P388 [32] = assay: Compound was tested for antitumor activity in P-388 lymphocytic leukemia system at 400 mg/kg dose levels per injection; 6/6; assay type: functional, Mus musculus; how it was run: as §2
P388 [33] = assay: Compound was tested for antitumor activity in P-388 lymphocytic leukemia system at 400 mg/kg dose levels per injection; assay type: functional, Mus musculus; how it was run: as §4
P388 [34] = assay: Compound was tested for antitumor activity in P-388 lymphocytic leukemia system at 400 mg/kg dose levels per injection; Toxic; assay type: functional, organism-based; parameters: dose 400 mg/kg; settings: Mus musculus; how it was run: as §4

Compound	Survivors at day 4 (P388 [1])	Survivors at day 4 (P388 [2])	Solubility [5]	Survivors at day 4 (P388 [6])	T/C (P388 [8])	T/C (P388 [9]; 100 mg/kg)	Weight difference (P388 [10])	Survivors at day 4 (P388 [11])	Weight difference (P388 [12]; 200 mg/kg)	Weight difference (P388 [13])	T/C (P388 [17])	T/C (P388 [4])	Weight difference (P388 [7])	Weight difference (P388 [25])	Solubility [30]	also measured
O=C1C2C3C=CC(C2C(=O)N1CO)C1C(=O)N(CO)C(=O)C31 (centres undefined)	6	6	0.5%	6	160% and 152%	144% and 137%	-3.9 g and -4 g	6	-3.4 g and -4.1 g							T/C (P388 [3]): 114% and 132%; T/C (P388 [4]; 50 mg/kg): 127% and 140%; Weight difference (P388 [7]; 50 mg/kg): -2.5 g and -1.8 g
CN1CCN(CN2C(=O)C3C4C=CC(C3C2=O)C2C3C(=O)N(CN5CCN(C)CC5)C(=O)C3C42)CC1 (centres undefined)			1.5%	6		200% and 211%	-3.7 g and -4.9 g	6		-0.6 g	99%	106%	-1.3 g			Weight difference (P388 [14]): -0.2 g; Survivors at day 4 (P388 [15]): 6; T/C (P388 [16]): 116%; Weight difference (P388 [18]): -5.1 g; Survivors at day 4 (P388 [19]): 5; Survivors at day 4 (P388 [20]): 3; Weight difference (P388 [21]): -3.1 g; Survivors at day 4 (P388 [22]): 5; T/C (P388 [23]): 165%; Survivors at day 4 (P388 [24]): 6; Weight difference (P388 [12]): -9 g
CC(=O)OC(C(=O)O)N1C(=O)C2C3C=CC(C2C1=O)C1C2C(=O)N(C(OC(C)=O)C(=O)O)C(=O)C2C31 (centres undefined)	6	6		6	175% and 125%	123% and 113%		6	-1.2 g and -0.5 g	0.2 g	103%	110%	-0.3 g	-5.7 g		T/C (P388 [26]): Toxic; Survivors at day 4 (P388 [27]): 3
CCN(CC)CN1C(=O)C2C3C=CC(C2C1=O)C1C2C(=O)N(CN(CC)CC)C(=O)C2C31 (centres undefined)	6	6		6	139% and 125%	117% and 116%	-0.8 g and -0.4 g	6	-0.7 g and -0.6 g	0 g	103%			-0.9 g	Insoluble	T/C (P388 [4]; 50 mg/kg): 111% and 102%; Survivors at day 4 (P388 [28]): 5; T/C (P388 [29]): 111%; Weight difference (P388 [7]; 50 mg/kg): -1 g and -0.5 g
CN1C(=O)C2C3C=CC(C2C1=O)C1C2C(=O)N(C)C(=O)C2C31 (centres undefined)	6	6			111% and 104%			6				108%			Insoluble	Weight difference (P388 [31]): -0.8 g and -1.4 g; Survivors at day 4 (P388 [32]): 6; Weight difference (P388 [4]): -0.9 g; T/C (P388 [33]): 135%; Weight difference (P388 [33]): -2 g; T/C (P388 [9]): 111%; Weight difference (P388 [9]): -0.8 g
CN1CCN(CN2C(=O)C3C4C=CC(C3C2=O)C2C(=O)N(CN3CCN(C)CC3)C(=O)C42)CC1 (centres undefined)	6	6	2%		122% and 128%	126% and 113%		6	-3.1 g and -3.6 g			108%	0 g	-6.4 g		T/C (P388 [34]): Toxic; Survivors at day 4 (P388 [27]): 3
O=C1NC(=O)C2C1C(C(=O)O)C1C3C(=O)NC(=O)C3C1C2C(=O)O (centres undefined)	6	6			92% and 91%			6				94%			Insoluble	Survivors at day 4 (P388 [32]): 6; Weight difference (P388 [4]): 0 g; T/C (P388 [33]): 96%; Weight difference (P388 [33]): -0.2 g; T/C (P388 [9]): 97%; Weight difference (P388 [9]): -0.7 g
